This is an account of results in article PMC3645320 (Biochimica et biophysica acta, 2011).

Read-outs that look alike come from different tables or passages of the source. Bounds are passed on as bounds.

For assay [1], the target named is T1, E217A human recombinant thrombin (Homo sapiens, UniProt P00734, E592A). The experiment in a line: HPLC-based kinetic assay of FXIII. The format is biochemical. Particulars: E217A thrombin relative to WT thrombin. The procedure, abridged:
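Recombinant human E217A thrombin (over 90% active by hirudin titration) at 33.6 or 78.4 nM depending on peptide, acting on acetylated/amidated FXIII (28–41) segment peptides at 100–3000 μM. Conditions: 50 mM H3PO4, 100 mM NaCl, 0.1% PEG, pH 7.4, 25 °C. Timed aliquots quenched in 12.5% H3PO4. FXIII (28–37) product measured by RP-HPLC against a calibration curve.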

In assay [2] the target is T2, L99A human recombinant thrombin (Homo sapiens, UniProt P00734, L459A). The assay can be described thus: HPLC-based kinetic assay of FXIII. The format is biochemical. Particulars: L99A thrombin relative to WT thrombin.
Assay [3] deals with T3, W215A human recombinant thrombin (Homo sapiens, UniProt P00734, W590A). The experiment in a line: HPLC-based kinetic assay of FXIII. It is filed as biochemical. To be noted: W215A thrombin relative to WT thrombin.
For assay [4], the target named is W60dA human recombinant thrombin (Homo sapiens, UniProt P00734, W413A). The assay can be described thus: HPLC-based kinetic assay of FXIII. The format is biochemical. Particulars: W60dA thrombin relative to WT thrombin.
Assay [5] deals with Y60aA human recombinant thrombin (Homo sapiens, UniProt P00734, Y410A). The experiment in a line: HPLC-based kinetic assay of FXIII. It is filed as biochemical. Particulars: Y60aA thrombin relative to WT thrombin.
Assay [6] has as its target T1, E217A human recombinant thrombin. To be noted: E217A thrombin relative to WT thrombin; ref [37]; cited from earlier work.
For assay [7], the target named is T3, W215A human recombinant thrombin. Particulars: W215A thrombin relative to WT thrombin; ref [37]; cited from earlier work.
The target of assay [8] is T2, L99A human recombinant thrombin. To be noted: ref [37], cited from earlier work.

Turning to “Ac-TVELQGFVPRGVNL-NH2 [FXIII (28–41) V34F AP]”, in assay [1], the loss in kcat is listed as 2 fold. Also, the decrease in kcat was found to be 2 fold in assay [2], 3 fold in assay [3] and 4 fold in assay [4]. Besides, the “decrease in kcat/Km” value in assay [3] worked out at 3 fold. The “Km (in words)” value in assay [4] is recorded as “comparable to that of WT thrombin”.
Consider “Ac-TVELQGLVPRGVNL-amide (Ac-TVELQGLVPRGVNL-NH2) [FXIII (28–41) V34L AP]”, for which the “increase in Km” value in assay [5] came to 2 fold. For the same substance, in assay [6], the decrease in kcat is reported as no more than 2 fold and the “increase in Km” value is given as 3–4 fold.
For the substance “Ac-TVELQGPVPRGVNL-NH2 [FXIII (28–41) V34P AP]”, the decrease in kcat in assay [3] came out at 2 fold; in assay [4], 1.3 fold.
In the case of “Ac-TVELQGVVPRGVNL-NH2 [FXIII (28–41) V34 AP]”, the “decrease in kcat/Km” value in assay [7] is 4 fold. In addition, the figures for the decrease in kcat in assay [8] (L99A thrombin relative to WT thrombin), in assay [6] and in assay [4] were 3 fold, no more than 2 fold and 3 fold, respectively. Besides, in assay [8] (L99A thrombin, relative to WT thrombin or across the V34X series), the “Km and kcat (in words)” value is reported as “highest Km values of the IIa L99A series”. The figures for the “increase in Km” value in assay [5] and in assay [6] were 2 fold and 3–4 fold, respectively.
